Measurements pooled from the literature.
Protocols differ between the studies behind these lines.
Read-out: cell growth or viability

SMILES | cell line | method | time | endpoint | result
CCCc1n(Cc2ccc3ccccc3n2)cc[n+]1Cc1ccc2ccccc2c1 | HOP-92 | SRB |  | TGI | 1.12 µM
COc1cc(OC)c2nccc(N3CCc4c(cc(Cn5ccnc5)cc4-c4cn(C)nc4C(F)(F)F)C3=O)c2c1 | K562 | ATP luminescence | 5 days | GI50 | 7300 nM
CC1(C)CCC(CN2CCN(c3ccc(C(=O)NS(=O)(=O)c4ccc(NCC5CCOCC5)c([N+](=O)[O-])c4)c(Oc4cnc5[nH]ccc5c4)c3)CC2)=C(c2ccc(Cl)cc2)C1 | MDCK |  | 24 h | EC50 | > 50000 nM
COc1ccc(-c2ccc(-c3ccc(C(=N)N)nc3)s2)cc1Cl | UO-31 |  |  | GI50 | 1550 nM
Cc1n(Cc2ccc3ccccc3n2)cc[n+]1Cc1ccc2ccccc2c1 | HOP-92 | SRB |  | TGI | 3.81 µM
CC(C)C[C@H](NC(=O)[C@H](Cc1ccccc1)NC(=O)c1cnccn1)B(O)O | OVK18 | ATP luminescence |  | IC50 | 0.0088 µM
c1ccc2cc(Cn3cc[n+](Cc4ccc5ccccc5c4)c3)ccc2c1 | HOP-92 | SRB |  | TGI | 1.39 µM
Cc1cc(C)n(C(=S)[S][Au][PH](CCCCCC[PH]([Au][S]C(=S)n2nc(C)cc2C)(c2ccccc2)c2ccccc2)(c2ccccc2)c2ccccc2)n1 | UO-31 |  |  | GI50 | 482 nM
c1ccc(-c2n(Cc3ccc4ccccc4c3)cc[n+]2Cc2ccc3ccccc3c2)cc1 | HOP-62 | SRB |  | TGI | 3.23 µM
Nc1c2c(nc3ccccc13)CCCC2O (stereo not drawn) | CAL-27 |  | 72 h | IC50 | > 20 µM
COc1cc(-c2ccc(-c3ccc(C(=N)N)nc3)s2)cc(OC)c1OC | UO-31 |  |  | GI50 | 1880 nM
CN(C)CCOc1ccc(-c2nc(-c3ccncc3)c(-c3ccc4c(c3)CC/C4=N\O)[nH]2)cc1 | 451Lu | ATP luminescence | 72 h | EC50 | 670 nM
COc1ccc(-c2ccc(-c3ccc(C(=N)N)nc3)s2)cc1 | UO-31 |  |  | GI50 | 1640 nM
CCc1n(Cc2ccc3ccccc3n2)cc[n+]1Cc1ccc2ccccc2c1 | HOP-62 | SRB |  | TGI | 7.02 µM
CC(C)(C=O)Cc1cc(C(C)(C)C)c(O)c(C(C)(C)C)c1 | CAL-27 |  | 72 h | IC50 | > 20 µM
